From PubChem BioAssay AID623922 (The Scripps Research Institute Molecular Screening Center, 2012)
Active and inactive are the calls of the source.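 Rule for the calls: active = residual nuclease activity at or below 52% of the solvent-only control; inactive = the rest.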

Target: RecBCD enzyme subunit RecC (Escherichia coli (strain K12)) + RecBCD enzyme subunit RecB (Escherichia coli (strain K12)) (UniProt P07648+P08394)
Assay: RecBCD dsDNA exonuclease activity remaining – biochemical, radioactivity readout, 50 µM single dose, counter-screen for AddAB inhibitor project, late-stage follow-up (AID 623922)
Details: purified RecBCD, [3H] dsDNA nuclease, TCA-soluble radioactivity; at 50 µM; active compounds read low
Summary of the method: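 Test system: purified Escherichia coli RecBCD helicase-nuclease enzyme; benchmarks: DMSO control and no-enzyme background; schedule: mixing on ice, 20 min reaction at 37 °C; signal: radioactivity counts of acid-soluble DNA digestion products; probe or stimulus: [3H] T7 dsDNA, 6 µM nucleotides; medium: pH 8.5, 10 mM MgCl2, 25 µM ATP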

RecBCD enzyme subunit RecC (Escherichia coli (strain K12)) + RecBCD enzyme subunit RecB (Escherichia coli (strain K12)), sequence (P07648 whole entry, looked up): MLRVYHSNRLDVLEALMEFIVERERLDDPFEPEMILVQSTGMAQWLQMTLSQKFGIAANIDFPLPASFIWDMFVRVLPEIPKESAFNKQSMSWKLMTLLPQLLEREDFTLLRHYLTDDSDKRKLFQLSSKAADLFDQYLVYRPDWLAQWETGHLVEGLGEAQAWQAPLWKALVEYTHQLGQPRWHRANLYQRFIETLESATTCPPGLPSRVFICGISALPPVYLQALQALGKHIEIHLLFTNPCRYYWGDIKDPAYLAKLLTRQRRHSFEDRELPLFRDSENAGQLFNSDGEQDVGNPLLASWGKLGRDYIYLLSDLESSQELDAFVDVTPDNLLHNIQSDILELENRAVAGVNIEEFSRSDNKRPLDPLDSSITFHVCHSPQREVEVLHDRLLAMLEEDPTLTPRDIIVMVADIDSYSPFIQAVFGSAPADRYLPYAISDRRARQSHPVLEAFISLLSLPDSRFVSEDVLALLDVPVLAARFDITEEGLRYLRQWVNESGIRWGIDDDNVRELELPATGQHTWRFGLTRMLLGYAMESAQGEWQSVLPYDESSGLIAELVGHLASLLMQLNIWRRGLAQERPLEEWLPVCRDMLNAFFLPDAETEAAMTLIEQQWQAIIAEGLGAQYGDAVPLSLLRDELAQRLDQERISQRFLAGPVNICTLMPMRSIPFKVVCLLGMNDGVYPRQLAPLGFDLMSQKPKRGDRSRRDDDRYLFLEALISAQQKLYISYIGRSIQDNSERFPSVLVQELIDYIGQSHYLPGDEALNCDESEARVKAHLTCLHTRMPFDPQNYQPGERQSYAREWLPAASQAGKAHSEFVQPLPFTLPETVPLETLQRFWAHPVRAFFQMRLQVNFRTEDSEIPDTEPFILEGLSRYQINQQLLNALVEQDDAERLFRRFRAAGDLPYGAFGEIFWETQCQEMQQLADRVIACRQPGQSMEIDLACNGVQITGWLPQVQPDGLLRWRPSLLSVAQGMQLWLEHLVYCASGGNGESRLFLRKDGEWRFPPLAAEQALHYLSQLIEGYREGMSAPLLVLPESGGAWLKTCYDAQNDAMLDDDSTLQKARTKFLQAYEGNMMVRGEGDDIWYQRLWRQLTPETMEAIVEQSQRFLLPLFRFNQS
RecBCD enzyme subunit RecC (Escherichia coli (strain K12)) + RecBCD enzyme subunit RecB (Escherichia coli (strain K12)), sequence (P08394 whole entry, looked up): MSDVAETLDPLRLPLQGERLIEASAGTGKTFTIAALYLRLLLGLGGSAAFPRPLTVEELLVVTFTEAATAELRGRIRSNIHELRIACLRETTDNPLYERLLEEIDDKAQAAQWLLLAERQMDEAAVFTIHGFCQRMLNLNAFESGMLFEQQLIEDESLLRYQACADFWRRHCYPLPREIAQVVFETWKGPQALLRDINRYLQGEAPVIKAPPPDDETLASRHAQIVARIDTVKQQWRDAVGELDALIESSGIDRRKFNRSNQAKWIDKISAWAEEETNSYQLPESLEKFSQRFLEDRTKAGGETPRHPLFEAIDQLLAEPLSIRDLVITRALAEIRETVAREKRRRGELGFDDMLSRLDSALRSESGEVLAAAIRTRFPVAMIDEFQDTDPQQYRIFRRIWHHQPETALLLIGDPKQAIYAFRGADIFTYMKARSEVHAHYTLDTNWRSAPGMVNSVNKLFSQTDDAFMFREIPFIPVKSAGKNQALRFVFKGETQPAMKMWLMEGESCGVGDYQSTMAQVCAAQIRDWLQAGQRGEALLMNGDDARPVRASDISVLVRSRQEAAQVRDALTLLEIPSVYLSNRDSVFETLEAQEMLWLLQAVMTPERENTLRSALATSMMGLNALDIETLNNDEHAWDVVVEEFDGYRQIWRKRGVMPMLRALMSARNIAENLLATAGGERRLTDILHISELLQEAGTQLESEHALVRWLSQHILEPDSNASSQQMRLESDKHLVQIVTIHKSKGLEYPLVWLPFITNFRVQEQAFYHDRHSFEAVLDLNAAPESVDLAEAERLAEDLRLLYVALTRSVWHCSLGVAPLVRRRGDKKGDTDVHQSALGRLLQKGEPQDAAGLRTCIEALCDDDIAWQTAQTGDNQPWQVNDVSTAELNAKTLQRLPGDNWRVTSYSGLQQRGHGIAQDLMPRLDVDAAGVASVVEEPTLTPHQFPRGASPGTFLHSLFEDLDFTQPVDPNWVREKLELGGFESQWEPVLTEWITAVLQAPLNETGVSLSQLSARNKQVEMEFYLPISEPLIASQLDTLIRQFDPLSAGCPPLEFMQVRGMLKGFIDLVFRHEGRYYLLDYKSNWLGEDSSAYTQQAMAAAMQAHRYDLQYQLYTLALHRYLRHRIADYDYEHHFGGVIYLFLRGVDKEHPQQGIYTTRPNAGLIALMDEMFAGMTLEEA

residual nuclease activity	SMILES
45%	CCn1cc(C(=O)O)c(=O)c2cnc(N3CCN(C(=S)NCc4ccccc4)CC3)nc21
91% (inactive)	CCn1cc(C(=O)O)c(=O)c2cnc(N3CCN(C(=O)Nc4ccccc4)CC3)nc21
68% (inactive)	CCn1cc(C(=O)O)c(=O)c2cnc(N3CCN(C(=S)Nc4ccccc4)CC3)nc21
51%	CCn1cc(C(=O)O)c(=O)c2cnc(N3CCN(C(=S)Nc4ccc(F)cc4)CC3)nc21
8%	CCn1cc(C(=O)O)c(=O)c2cnc(N3CCN(C(=S)Nc4cccc(C(F)(F)F)c4)CC3)nc21
50%	CCn1cc(C(=O)O)c(=O)c2cnc(N3CCN(C(=S)Nc4ccc(Cl)cc4)CC3)nc21
75% (inactive)	CCn1cc(C(=O)O)c(=O)c2cnc(N3CCN(C(=S)NC4CC5CCC4C5)CC3)nc21 (configuration not stated)
27%	CCn1cc(C(=O)O)c(=O)c2cnc(N3CCN(C(=S)NC(C)c4ccccc4)CC3)nc21 (configuration not stated)
46%	CCn1cc(C(=O)O)c(=O)c2cnc(N3CCN(C(=S)Nc4ccc5c(c4)OCO5)CC3)nc21
93% (inactive)	CCn1cc(C(=O)O)c(=O)c2cnc(N3CCNCC3)nc21
47%	CCn1cc(C(=O)O)c(=O)c2cnc(N3CCN(C(=S)NC(=O)c4cccc(C)c4)CC3)nc21
43%	CCn1cc(C(=O)O)c(=O)c2cnc(N3CCN(C(=S)Nc4ccccc4C(F)(F)F)CC3)nc21
